{"source": "paper PMC2610486", "about": "(Bioorganic & medicinal chemistry, 2008)", "key": {"[1]": {"target": "T1, Cyp4F2 (tocopherol-ω-hydroxylase) (Homo sapiens, UniProt P78329)", "T1 sequence (P78329 5-520)": "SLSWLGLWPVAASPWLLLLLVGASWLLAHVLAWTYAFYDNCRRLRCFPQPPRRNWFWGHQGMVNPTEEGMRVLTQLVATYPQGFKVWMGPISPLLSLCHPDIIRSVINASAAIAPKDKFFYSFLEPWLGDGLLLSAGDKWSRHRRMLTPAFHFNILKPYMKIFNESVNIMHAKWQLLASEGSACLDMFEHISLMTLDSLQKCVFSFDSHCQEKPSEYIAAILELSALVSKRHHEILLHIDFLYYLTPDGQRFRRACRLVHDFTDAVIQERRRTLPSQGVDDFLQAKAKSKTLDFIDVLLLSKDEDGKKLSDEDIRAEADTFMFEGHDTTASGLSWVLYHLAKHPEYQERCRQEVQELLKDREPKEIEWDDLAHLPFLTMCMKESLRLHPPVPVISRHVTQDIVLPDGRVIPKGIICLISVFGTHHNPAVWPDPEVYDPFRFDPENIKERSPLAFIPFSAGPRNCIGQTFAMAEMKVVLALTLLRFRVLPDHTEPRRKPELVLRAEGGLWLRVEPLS", "assay": "Inhibition of γ-tocopherol metabolism", "format": "cell-based", "settings": "HepG2 cells; at concentrations as low as 250 nM"}, "[2]": {"tested_on": "tocopherol ω-hydroxylase", "assay": "Tissue enrichment in δ-tocopherol in mice fed δ-tocopherol with or without 1", "format": "in vivo, mouse", "how_it_was_run": "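Two groups of three male FVB/N mice were fed 10 days on ground chow with δ-tocopherol (6000 mg/kg diet), with or without test compound (500 mg/kg diet). Compound in ethanol and δ-tocopherol were premixed in diglyceride oil, then added to chow. Mice were fasted 5 h and euthanised. Plasma, liver and bile tocopherols were measured by GC-MS with d9-α-tocopherol internal standard. Results are δ-/α-tocopherol ratios, given as means and SD.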"}, "[3]": {"tested_on": "HepG2 cells", "format": "cell-based, human", "settings": "HepG2 cultures"}, "[4]": {"target": "CYP3A4 (Homo sapiens, UniProt P08684)", "sequence (P08684 whole entry)": "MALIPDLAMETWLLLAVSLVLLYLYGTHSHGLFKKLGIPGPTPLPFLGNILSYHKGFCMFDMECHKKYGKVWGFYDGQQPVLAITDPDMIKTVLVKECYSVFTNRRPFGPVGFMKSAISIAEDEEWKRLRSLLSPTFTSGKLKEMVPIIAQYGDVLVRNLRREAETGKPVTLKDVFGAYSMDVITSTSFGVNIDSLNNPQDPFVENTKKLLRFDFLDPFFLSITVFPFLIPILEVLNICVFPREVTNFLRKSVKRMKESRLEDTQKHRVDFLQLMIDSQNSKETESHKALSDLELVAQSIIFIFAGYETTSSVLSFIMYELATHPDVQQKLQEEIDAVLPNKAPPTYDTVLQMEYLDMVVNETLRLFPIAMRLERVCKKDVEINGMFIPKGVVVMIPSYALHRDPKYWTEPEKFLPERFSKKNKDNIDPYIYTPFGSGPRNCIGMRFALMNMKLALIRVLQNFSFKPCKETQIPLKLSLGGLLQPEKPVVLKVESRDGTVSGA", "assay": "Testosterone-6-hydroxylase activity in HepG2/C3A cell culture", "format": "cell-based", "settings": "HepG2/C3A cultures; 50 µM testosterone, 48 hr", "how_it_was_run": "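Confluent HepG2 cultures were pre-incubated 4 h with test compound or ethanol control, then 50 µM testosterone was added. After 48 h incubation, medium was extracted with ethyl acetate and 6-hydroxytestosterone, as its trimethylsilyl ether, was quantified by GC-MS. Results are percent inhibition, given as means and standard deviation.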"}, "[5]": {"settings": "male FVB/N mice, 500 mg 1 per kg diet with δ-tocopherol 6000 mg per kg diet, 10 days, P<0.05"}}}
{"smiles": "Cc1c(C)c2c(c(C)c1O)CC[C@@](C)(CCCCCCCCCn1ccnc1)O2", "note": "[Compound 1, (R)-2-(9-(1H-imidazol-1-yl)nonyl)-2,5,7,8-tetramethylchroman-6-ol]", "values": [{"measurement": "Inhibition of γ-tocopherol metabolism", "setting": "[1]", "result": "complete inhibition"}, {"measurement": "Level of δ-tocopherol in mice", "setting": "[2]; 1 at 500 mg per kg of diet that also contained δ-tocopherol", "result": "raised"}, {"measurement": "Change in δ-tocopherol / α-tocopherol ratio in bile", "setting": "[2]; [5]", "result": "tripled"}, {"measurement": "Change in δ-tocopherol / α-tocopherol ratio in liver", "setting": "[2]; [5]", "result": "doubling"}, {"measurement": "Effect on α-tocopherol status", "setting": "[2]; mice fed δ-tocopherol with or without 1", "result": "no evidence that α-tocopherol status was affected"}, {"measurement": "Effect on total cell protein", "setting": "[3]", "result": "no effect"}, {"measurement": "Morphology of monolayers", "setting": "[3]", "result": "normal"}, {"measurement": "Effect on testosterone-6-hydroxylase (CYP3A4) activity (qualitative)", "setting": "[4]", "result": "inhibited"}]}
{"smiles": "Cc1c(C)c2c(c(C)c1O)CC[C@@](C)(CCCCCCCCCn1cncn1)O2", "note": "[Compound 2, (R)-2-(9-(1H-1,2,4-triazol-1-yl)nonyl)-2,5,7,8-tetramethylchroman-6-ol]", "values": [{"measurement": "Effect on testosterone-6-hydroxylase (CYP3A4) activity (qualitative)", "setting": "[4]", "result": "inhibited"}]}
{"smiles": "Cc1c(C)c2c(c(C)c1O)CC[C@@](C)(CCCCCCCCCn1ccnn1)O2", "note": "[Compound 3, (R)-2-(9-(1H-1,2,3-triazol-1-yl)nonyl)-2,5,7,8-tetramethylchroman-6-ol]", "values": [{"measurement": "Effect on testosterone-6-hydroxylase (CYP3A4) activity (qualitative)", "setting": "[4]", "result": "inhibited"}]}
